Experiments:
[1] = test system: Human immunodeficiency virus 1; experiment: Inhibitory activity against wild type HIV-1 LAI cell line; assay type: functional, organism-based; conditions: Human immunodeficiency virus 1, LAI
Method in brief: (§1)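 MT4 human T-lymphoblastoid cells were grown in RPMI 1640 with 10% fetal calf serum and antibiotics at 37 °C and 5% CO2. A compound concentration series was combined with HIV-1 LAI at 200 CCID50/well and 30 000 cells/well. Mock-infected cultures with the same concentrations were run in parallel to measure cytotoxicity. After 5 days, cell viability was read by MTT colorimetry. EC50 is the concentration giving 50% infection versus the drug-free control.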

[2] = test system: Human immunodeficiency virus 1; experiment: Selectivity index of cytotoxic activity (CC50) to inhibitory activity (IC50) relative to LAI cell line; assay type: functional; method in brief: as §1
[3] = test system: Human immunodeficiency virus 1; experiment: Inhibitory activity against HIV-1 mutant strain 181C; assay type: functional, organism-based
Method in brief: (§2)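 Mutant HIV-1 made by recombining mutant PR-RT sequence into a PR-RT-deleted HXB2 proviral clone. Serial compound concentrations plated, then virus (200 CCID50/well) and MT4 cells (30 000 cells/well; RPMI 1640, 10% FCS) added; 5 days at 37 °C, 5% CO2; viability read by MTT. EC50 = concentration giving 50% infection versus drug-free control; mock-infected cultures run in parallel for toxicity.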

[4] = test system: Human immunodeficiency virus 1; experiment: Inhibitory activity against HIV-1 mutant strain 103N; assay type: functional, organism-based; method in brief: as §2
[5] = test system: Human immunodeficiency virus 1; experiment: Inhibitory activity against HIV-1 mutant strain 188L; assay type: functional, organism-based; method in brief: as §2

With `CCc1c(C)nc(O)c(N(C)C)c1C(=O)c1cccc(/C=C/c2ccoc2)c1` the IC50 [1] was 70 nM and the Selectivity index [2] was 631.

Molecule `CCc1c(C)nc(O)c(N(C)C)c1C(=O)c1ccc(C#N)cc1` has an IC50 [1] of 3160 nM and a Selectivity index [2] of 32.

`CC/C=C/c1cccc(C(=O)c2c(CC)c(C)nc(O)c2N(C)C)c1` showed an IC50 [1] of 50 nM and a Selectivity index [2] of 1260.

In the case of `CCc1c(C)nc(O)c(N(C)C)c1C(=O)c1cccc(COc2ccccc2)c1`, the IC50 [1] is reported as 30 nM and the Selectivity index [2] is reported as 2510.

In the case of `CCc1c(C)nc(O)c(N(C)C)c1C(=O)c1cccc(C(C)O)c1` (stereo not drawn), the IC50 [1] is reported as 50 nM and the Selectivity index [2] is reported as 2000.

`CCNC(=O)Nc1cccc(C(=O)c2c(CC)c(C)nc(O)c2N(C)C)c1` gave an IC50 [1] of 1990 nM and a Selectivity index [2] of 50.

`CCc1c(C)nc(O)c(N(C)C)c1C(=O)c1cccc(/C=C\c2ccco2)c1` gave an IC50 [1] of 60 nM and a Selectivity index [2] of 794.

`CCc1c(C)nc(O)c(N(C)C)c1C(=O)c1cccc(-n2cccc2)c1` was tested, and the IC50 [1] was 70 nM and the Selectivity index [2] was 631.

`CCc1c(C)nc(O)c(N(C)C)c1C(=O)c1cccc(/C=C/c2ccccn2)c1` gave an IC50 [1] of 70 nM and a Selectivity index [2] of 1260.

`CCc1c(C)nc(O)c(N(C)C)c1Cc1ccc(C)cc1` was tested, and the IC50 [1] was 310 nM, the IC50 [3] was 10000 nM and the Selectivity index [2] was 316. It also gave an IC50 [4] of 12600 nM.

For `CCc1c(C)nc(O)c(N(C)C)c1C(=O)c1cccc(/C=C(\C)C#N)c1`, the IC50 [5] was 630 nM, the IC50 [1] was 1 nM and the Selectivity index [2] was 6310.

Molecule `CCc1c(C)nc(O)c(N(C)C)c1Cc1ccnc2ccccc12` has an IC50 [1] of 5010 nM, an IC50 [3] of 63000 nM and a Selectivity index [2] of 20. It also gave an IC50 [4] of 79400 nM.

`CCc1c(C)nc(O)c(N(C)C)c1Cc1nccs1` gave an IC50 [1] of 60 nM, an IC50 [3] of 500 nM and a Selectivity index [2] of 1580. For the same molecule, the IC50 [4] was 1990 nM.

Molecule `CCc1c(C)nc(O)c(N(C)C)c1Cc1cc(C)ccc1C` has an IC50 [1] of 150 nM, a Selectivity index [2] of 631 and an IC50 [4] of 1990 nM.

`CCc1c(C)nc(O)c(N(C)C)c1Cc1ccc(C(F)(F)F)cc1` gave an IC50 [1] of 1580 nM, an IC50 [3] of 10000 nM and a Selectivity index [2] of 6. For the same molecule, the IC50 [4] was 10000 nM.

`CCc1c(C)nc(O)c(N(C)C)c1C(=O)c1c(F)cccc1F` was tested, and the IC50 [1] was 50 nM and the Selectivity index [2] was 2000.

`CCc1c(C)nc(O)c(N(C)C)c1C(=O)c1cccc(CNC(C)=O)c1` gave an IC50 [1] of 390 nM and a Selectivity index [2] of 251.

`CCc1c(C)nc(O)c(N(C)C)c1C(=O)c1cccc(/C=C\c2cnccn2)c1` gave an IC50 [1] of 190 nM and a Selectivity index [2] of 501.

`CCc1c(C)nc(O)c(N(C)C)c1Cc1ccc(C)cc1C` gave an IC50 [1] of 10000 nM, an IC50 [3] of 100000 nM and a Selectivity index [2] of 10. The IC50 [4] was 100000 nM.

`CCc1c(C)nc(O)c(N(C)C)c1C(=O)c1cccc(/C=C\c2ccncc2)c1` was tested, and the IC50 [1] was 60 nM and the Selectivity index [2] was 794.

`CCc1c(C)nc(O)c(N(C)C)c1C(=O)c1cccc(/C=C/c2ccncc2)c1` was tested, and the IC50 [1] was 10 nM and the Selectivity index [2] was 10000.

Work on `CCc1c(C)nc(O)c(N(C)C)c1C(=O)c1cccc(/C=C\c2nccs2)c1` yielded an IC50 [1] of 150 nM and a Selectivity index [2] of 501.

`CCc1c(C)nc(O)c(N(C)C)c1C(=O)c1cccc(NC(C)=O)c1` was tested, and the IC50 [1] was 120 nM and the Selectivity index [2] was 794.

In the case of `CCc1c(C)nc(O)c(N(C)C)c1Cc1ccc(C)c(C)c1`, the IC50 [1] is reported as 40 nM, the IC50 [3] is reported as 400 nM and the Selectivity index [2] is reported as 2510. The IC50 [4] was 1000 nM.

For `CCc1c(C)nc(O)c(N(C)C)c1Cc1c(C)cc(C)cc1C`, the IC50 [1] was 10000 nM, the IC50 [3] was 10000 nM and the Selectivity index [2] was 1. The IC50 [4] was 10000 nM.

`CCc1c(C)nc(O)c(N(C)C)c1C(=O)c1cccc(/C=C/c2nccs2)c1` showed an IC50 [1] of 30 nM and a Selectivity index [2] of 3160.

Molecule `CCc1c(C)nc(O)c(N(C)C)c1C(=O)c1cccc(-c2ccco2)c1` has an IC50 [1] of 60 nM and a Selectivity index [2] of 158.

Molecule `CCc1c(C)nc(O)c(N(C)C)c1Cc1ccc(-c2ccccc2)cc1` has an IC50 [1] of 3980 nM, an IC50 [3] of 10000 nM and a Selectivity index [2] of 3. It also gave an IC50 [4] of 10000 nM.

In the case of `CCc1c(C)nc(O)c(N(C)C)c1C(=O)c1cccc(/C=C(\C#N)c2cccnc2)c1`, the IC50 [1] is reported as 60 nM and the Selectivity index [2] is reported as 200.

Molecule `CCc1c(C)nc(O)c(N(C)C)c1C(=O)c1cccc(-c2nccs2)c1` has an IC50 [1] of 250 nM and a Selectivity index [2] of 40.

With `CCc1c(C)nc(O)c(N(C)C)c1C(=O)c1cccc(N2CCCC2=O)c1` the IC50 [1] was 40 nM and the Selectivity index [2] was 2510.

`CCc1c(C)nc(O)c(N(C)C)c1C(=O)c1cccc(C#Cc2ccccc2)c1` gave an IC50 [1] of 150 nM and a Selectivity index [2] of 631.

With `CCc1c(C)nc(O)c(N(C)C)c1C(=O)c1cccc(/C=C(\C#N)c2cccs2)c1` the IC50 [1] was 190 nM and the Selectivity index [2] was 126.

`CCc1c(C)nc(O)c(N(C)C)c1Cc1cccc(C)c1C` was tested, and the IC50 [1] was 100 nM, the IC50 [3] was 2510 nM and the Selectivity index [2] was 200. For the same molecule, the IC50 [4] was 2510 nM.
